Activity calls are given as the source filed them.
Experiments:
Mus musculus = assay: Analgesic activity in po dosed CD-1 mouse model of oxaliplatin-induced neuropathic pain assessed as reversal of lowering of threshold to cold stimuli administered on day 14 after oxaliplatin addition by cold plate test; assay type: functional, organism-based
[1] = target: Acyl-protein thioesterase 1/2 (Rattus norvegicus) (UniProt P70470+Q9QYL8); assay: Inhibition of LYPLA1/2 in rat brain membranes at 500 to 1000 nM preincubated for 20 mins followed by fluorophosphonate-rhodamine addition measured after 30 mins by competitive affinity based proteomic profiling assay; assay type: cell membranes; conditions: Membrane
In short: (§1)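 Rat brain membranes (1 mg/mL) preincubated with 1–1000 nM inhibitor or DMSO for 20 min at 37 °C. FP-rhodamine then added and incubated a further 30 min at 37 °C. Samples run on SDS-PAGE and serine hydrolase bands quantified by in-gel fluorescence.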

[2] = target: T1, Fatty-acid amide hydrolase 1 (Rattus norvegicus) (UniProt P97612); assay: Inhibition of FAAH in rat brain membranes up to 500 nM preincubated for 20 mins followed by fluorophosphonate-rhodamine addition measured after 30 mins by competitive affinity based proteomic profiling assay; assay type: cell membranes; conditions: Membrane; in short: as §1
T1 sequence (whole entry): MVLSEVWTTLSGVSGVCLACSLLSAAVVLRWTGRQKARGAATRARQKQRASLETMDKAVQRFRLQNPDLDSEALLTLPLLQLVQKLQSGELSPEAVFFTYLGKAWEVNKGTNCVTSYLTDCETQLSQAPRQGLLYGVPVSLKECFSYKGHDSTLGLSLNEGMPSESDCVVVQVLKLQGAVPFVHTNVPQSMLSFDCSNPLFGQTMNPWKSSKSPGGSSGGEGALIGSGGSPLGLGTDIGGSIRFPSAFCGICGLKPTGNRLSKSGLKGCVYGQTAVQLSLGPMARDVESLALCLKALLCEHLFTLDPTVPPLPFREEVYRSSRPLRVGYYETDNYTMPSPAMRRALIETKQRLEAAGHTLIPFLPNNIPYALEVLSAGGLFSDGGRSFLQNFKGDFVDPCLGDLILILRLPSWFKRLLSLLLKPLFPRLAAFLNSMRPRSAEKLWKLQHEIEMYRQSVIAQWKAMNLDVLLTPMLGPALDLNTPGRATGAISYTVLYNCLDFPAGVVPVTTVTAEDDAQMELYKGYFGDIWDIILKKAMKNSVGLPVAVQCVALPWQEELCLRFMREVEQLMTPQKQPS

Heart [3] = assay: Cardiotoxicity in Langendorff-perfused Sprague-Dawley rat heart assessed as corrected time duration of action potential at 0.001 uM by ECG analysis (reference value: 155.26 +/- 2.96 milliseconds); assay type: toxicity, tissue-based
Cannabinoid receptor 1 = Cannabinoid receptor 1 (Homo sapiens, UniProt P21554); assay: Displacement of [3H]-CP-55940 from human recombinant CB1 receptor expressed in HEK293 cells after 90 mins; assay type: cell-based
In short: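 Membranes from HEK-293 cells stably expressing human CB1 (Bmax 2.9 pmol/mg) or CB2 (Bmax 6.0 pmol/mg) incubated 90 min at 30 °C with [3H]-CP-55,940: 0.4 nM for CB1, 0.53 nM for CB2. Non-specific binding defined with 10 µM WIN 55212-2.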

[4] = target: T2, Fatty-acid amide hydrolase 1 (Homo sapiens, UniProt O00519); assay: Inhibition of recombinant C-terminal His-tagged human FAAH expressed in sf21 cells using N-arachidonoyl-[14C]-ethanolamine as substrate assessed as reduction in [14C]ethanolamine production incubated for 30 mins by scintillation counting method
T2 sequence (O00519 whole entry): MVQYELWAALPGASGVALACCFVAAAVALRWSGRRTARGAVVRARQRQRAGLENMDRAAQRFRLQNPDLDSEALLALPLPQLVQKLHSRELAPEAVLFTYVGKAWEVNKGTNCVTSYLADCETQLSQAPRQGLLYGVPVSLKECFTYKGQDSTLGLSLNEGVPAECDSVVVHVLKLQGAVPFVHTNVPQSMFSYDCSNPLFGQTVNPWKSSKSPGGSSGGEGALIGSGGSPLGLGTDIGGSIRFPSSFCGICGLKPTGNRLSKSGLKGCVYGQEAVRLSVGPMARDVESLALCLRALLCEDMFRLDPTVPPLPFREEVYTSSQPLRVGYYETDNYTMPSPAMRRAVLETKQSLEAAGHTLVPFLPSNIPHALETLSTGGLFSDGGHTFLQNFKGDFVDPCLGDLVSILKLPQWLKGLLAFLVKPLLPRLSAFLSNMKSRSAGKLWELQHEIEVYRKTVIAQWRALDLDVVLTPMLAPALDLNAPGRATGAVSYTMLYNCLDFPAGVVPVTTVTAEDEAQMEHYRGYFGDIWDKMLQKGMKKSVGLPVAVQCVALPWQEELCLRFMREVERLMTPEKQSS
In short: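 Human recombinant FAAH (2 µg/sample) incubated in 50 mM Tris-HCl, pH 9.5, 37 °C, 30 min with N-arachidonoyl-[14C]-ethanolamine diluted with unlabelled AEA. [14C]-ethanolamine released was quantified by scintillation counting of the aqueous phase after extraction with 2 volumes CHCl3/MeOH 1:1. Values are means of three experiments.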

Monoglyceride lipase = target: T3, Monoglyceride lipase (Homo sapiens, UniProt Q99685); assay: Inhibition of recombinant C-terminal His6-tagged human MAGL expressed in Escherichia coli using 2-arachidonoyl-[3H]-glycerol as substrate incubated for 20 mins by scintillation counting method
T3 sequence (Q99685 whole entry): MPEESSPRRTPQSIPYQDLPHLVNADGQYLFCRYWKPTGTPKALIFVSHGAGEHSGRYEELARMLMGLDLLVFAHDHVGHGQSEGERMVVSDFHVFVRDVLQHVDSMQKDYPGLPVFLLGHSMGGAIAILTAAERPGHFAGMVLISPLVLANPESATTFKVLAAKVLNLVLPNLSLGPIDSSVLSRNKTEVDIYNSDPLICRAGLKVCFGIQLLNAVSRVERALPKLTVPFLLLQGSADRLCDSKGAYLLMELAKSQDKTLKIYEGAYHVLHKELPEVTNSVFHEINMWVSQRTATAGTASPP

[5] = Apparent permeability from luminal to abluminal side in human endothelial cells cocultured with pericytes at 100 uM after 20 to 60 mins by LC-UV analysis; assay type: ADME, cell-based, Endothelial cell
In short: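 Human BBB model: endothelial cells derived from hematopoietic stem cells, cocultured 6 days with pericytes. Compound (100 µM in Ringer + Hepes) added luminally together with Lucifer yellow as an integrity marker. Incubated 20, 40 and 60 min at 37 °C; abluminal compound measured by LC-UV. Papp = J/(A·C0).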

Heart [6] = assay: Cardiotoxicity in Langendorff-perfused Sprague-Dawley rat heart assessed as heart rate at 0.001 uM by ECG analysis (reference value: 252.78 +/- 9.28 bpm); assay type: toxicity, tissue-based
Heart [7] = assay: Cardiotoxicity in Langendorff-perfused Sprague-Dawley rat heart assessed as time duration of cardiac cycle length at 0.001 uM by ECG analysis (reference value: 238.38 +/- 9.23 milliseconds); assay type: toxicity, tissue-based
Heart [8] = assay: Cardiotoxicity in Langendorff-perfused Sprague-Dawley rat heart assessed as intraventricular conduction time at 1 uM by ECG analysis (reference value: 14.26 +/- 0.71 milliseconds); assay type: toxicity, tissue-based, Cardiac ventricle

Chain of Cannabinoid receptor 1 (P21554 whole entry): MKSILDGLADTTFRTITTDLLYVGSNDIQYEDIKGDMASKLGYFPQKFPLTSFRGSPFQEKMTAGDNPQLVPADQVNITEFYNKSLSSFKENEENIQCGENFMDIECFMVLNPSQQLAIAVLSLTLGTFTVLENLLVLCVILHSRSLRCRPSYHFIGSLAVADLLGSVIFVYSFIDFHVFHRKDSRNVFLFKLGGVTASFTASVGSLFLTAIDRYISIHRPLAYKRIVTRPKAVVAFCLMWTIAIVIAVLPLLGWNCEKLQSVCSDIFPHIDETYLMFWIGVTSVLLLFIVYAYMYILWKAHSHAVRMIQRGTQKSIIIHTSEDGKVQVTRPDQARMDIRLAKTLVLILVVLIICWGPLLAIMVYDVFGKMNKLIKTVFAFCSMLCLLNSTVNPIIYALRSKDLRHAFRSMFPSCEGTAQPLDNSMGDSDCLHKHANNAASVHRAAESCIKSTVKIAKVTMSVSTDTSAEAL
Chain of Acyl-protein thioesterase 1/2 (Rattus norvegicus) (P70470 whole entry, looked up): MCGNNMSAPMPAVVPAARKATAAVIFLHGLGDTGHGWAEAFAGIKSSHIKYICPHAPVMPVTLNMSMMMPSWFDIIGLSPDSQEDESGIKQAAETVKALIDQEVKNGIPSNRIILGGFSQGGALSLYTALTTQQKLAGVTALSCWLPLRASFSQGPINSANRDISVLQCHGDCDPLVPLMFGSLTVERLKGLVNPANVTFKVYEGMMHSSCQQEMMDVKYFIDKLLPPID
Chain of Acyl-protein thioesterase 1/2 (Rattus norvegicus) (Q9QYL8 whole entry, looked up): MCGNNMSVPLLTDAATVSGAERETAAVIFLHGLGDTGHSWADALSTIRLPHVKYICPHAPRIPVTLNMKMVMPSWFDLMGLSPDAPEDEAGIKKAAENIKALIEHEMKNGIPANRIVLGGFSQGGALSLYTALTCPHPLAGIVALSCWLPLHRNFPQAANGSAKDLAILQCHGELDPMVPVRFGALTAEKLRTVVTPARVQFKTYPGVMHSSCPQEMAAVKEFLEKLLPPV

Row | Structure (SMILES) | Activity (Mus musculus) | inhibition [1] | inhibition [2] | Time (Heart [3]) [ms] | IC50 (Cannabinoid receptor 1) [µM] | IC50 [4] [nM] | IC50 (Monoglyceride lipase) [nM] | Papp at 100 µM [5] [×10⁻⁶ cm/s] | Activity (Heart [6]) [bpm] | Time (Heart [7]) [ms] | Time (Heart [8]) [ms]
1 | O=C1[C@H](c2ccc(F)cc2)[C@@H](c2ccc3c(c2)OCO3)N1C1CCN(C(=O)n2cncn2)CC1 (racemic) [listing 1 of 2 here] | Dose-dependent effect | Active | inactive | – | – | – | – | – | – | – | –
2 | O=C1[C@H](c2ccc(F)cc2)[C@@H](c2ccc3c(c2)OCO3)N1C1CCN(C(=O)n2cncn2)CC1 (racemic) [listing 2 of 2 here] | – | – | – | 157.13 | > 10 | 2880 | 7.4 | 47 | 254.38 | 236.93 | 13.75

— ChEMBL document CHEMBL3785023, “Development and Pharmacological Characterization of Selective Blockers of 2-Arachidonoyl Glycerol Degradation with Efficacy in Rodent Models of Multiple Sclerosis and Pain” (J Med Chem, 2016)
